Measurements from ChEMBL document CHEMBL1156144, “Biaryl ethers as novel non-nucleoside reverse transcriptase inhibitors with improved potency against key mutant viruses” (J Med Chem, 2009).

Columns and labels:
[1] = tested on: Human immunodeficiency virus; test: Antiviral activity against HIV with reverse transcriptase K103N/Y181C double mutant infected in human MT2 cells assessed as inhibition of viral replication measuring p24 level after 3 days in presence of 10% fetal bovine serum; type: functional; conditions: Human immunodeficiency virus 1, MT2, Serum, 72 h; read-out: CIC95
How it was run: (§1)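 Multiple-cycle replication (Spread) assay in MT2 cells with H9IIIB-background mutant virus. Cells were infected overnight at moi ≈ 0.01 without compound, washed, then cultured 3 days across a range of compound concentrations in medium with 10% FBS. p24 was measured in supernatants. CIC95 is the lowest concentration inhibiting replication by ≥95%, reported as the geometric mean of ≥2 determinations.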

[2] = tested on: Human immunodeficiency virus; test: Antiviral activity against wild type HIV H9-3B infected in human MT2 cells assessed as inhibition of viral replication measuring p24 level after 3 days in presence of 50% normal human serum; type: functional; conditions: Human immunodeficiency virus 1, H9-3B, 72 h, read-out: CIC95
How it was run: (§2)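 Multiple-cycle spread assay in MT2 cells with wild-type H9IIIB virus. Cells were infected overnight at moi ≈ 0.01 without compound, washed, then cultured 3 days across varying compound concentrations in RPMI 1640 with 10% FBS or 50% NHS. p24 was measured in supernatants. CIC95 is the lowest concentration inhibiting replication ≥95%, as the geometric mean of ≥2 determinations.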

[3] = Inhibition of RNA-dependent DNA polymerase activity of wild type HIV reverse transcriptase assessed as BrdU incorporation by standard ECL assay; design: species or system Human immunodeficiency virus
How it was run: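 Purified recombinant wild-type RT polymerase activity was measured using a 500-nt heteropolymeric RNA template and a biotinylated DNA primer. BrdU incorporation was detected with a ruthenylated anti-BrdU antibody by electrochemiluminescence. Ki is the geometric mean of at least two determinations, each within 25% of the mean.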

Rattus norvegicus = test: AUC in Sprague-Dawley rat at 2 mg/kg, iv; type: ADME, organism-based, Plasma; design: dose 2 mg/kg, route intravenous; conditions: in vivo
[4] = Clearance in Sprague-Dawley rat at 2 mg/kg, iv; type: ADME, organism-based; design: dose 2 mg/kg, route intravenous; conditions: in vivo
[5] = Volume of distribution in Sprague-Dawley rat at 2 mg/kg, iv; type: ADME, organism-based; design: dose 2 mg/kg, route intravenous; conditions: in vivo
[6] = tested on: Human immunodeficiency virus; test: Antiviral activity against HIV with reverse transcriptase Y181C mutant infected in human MT2 cells assessed as inhibition of viral replication measuring p24 level after 3 days in presence of 10% fetal bovine serum; type: functional; conditions: Human immunodeficiency virus 1, MT2, Serum, 72 h; read-out: CIC95; how it was run: as §1
[7] = biological target: Human immunodeficiency virus type 1 reverse transcriptase (Human immunodeficiency virus 1, UniProt Q72547, K103N); test: Inhibition of RNA-dependent DNA polymerase activity of recombinant HIV reverse transcriptase K103N mutant assessed as BrdU incorporation by standard ECL assay
[8] = tested on: Human immunodeficiency virus; test: Antiviral activity against HIV with reverse transcriptase K103N mutant infected in human MT2 cells assessed as inhibition of viral replication measuring p24 level after 3 days in presence of 10% fetal bovine serum; type: functional; conditions: Human immunodeficiency virus 1, MT2, Serum, 72 h; read-out: CIC95; how it was run: as §1
[9] = Half life in Sprague-Dawley rat at 2 mg/kg, iv; type: ADME, organism-based; design: dose 2 mg/kg, route intravenous; conditions: in vivo
[10] = tested on: Human immunodeficiency virus; test: Antiviral activity against wild type HIV H9-3B infected in human MT2 cells assessed as inhibition of viral replication measuring p24 level after 3 days in presence of 10% fetal bovine serum; type: functional; conditions: Human immunodeficiency virus 1, MT2, Serum; read-out: CIC95; how it was run: as §2

| SMILES | IC95 [1] | IC95 [2] | Ki [3] | AUC (Rattus norvegicus) | clearance [4] | Vd [5] | IC95 [6] | Ki [7] | IC95 [8] | half-life [9] | IC95 [10] |
| --- | --- | --- | --- | --- | --- | --- | --- | --- | --- | --- | --- |
| N#Cc1cc(Cl)cc(Oc2cc(OCc3n[nH]c4ncccc34)cc(Cl)c2Cl)c1 | 277 nM | 103 nM | 2.7 nM | 3.5 µM | 5.5 mL/min/kg | 1.8 L/kg | 31 nM | 4.6 nM | 34 nM | 9.4 h | 18 nM |
| N#Cc1cc(Cl)cc(Oc2cc(OCc3noc4nc(C5=NCCN5)ccc34)ccc2Cl)c1 | – | 309 nM | 2.3 nM | – | – | – | – | 6.3 nM | 309 nM | – | 309 nM |
| N#Cc1cc(Cl)cc(Oc2cc(F)cc(OCc3n[nH]c4nc(N)ccc34)c2)c1 | – | 103 nM | 2 nM | – | – | – | – | 3.3 nM | 309 nM | – | < 3.8 nM |
| N#Cc1cc(Cl)cc(Oc2ccc(F)c(OCc3n[nH]c4ncccc34)c2)c1 | – | > 8300 nM | 47 nM | – | – | – | – | 350 nM | > 8300 nM | – | 3770 nM |
| N#Cc1cc(Cl)cc(Oc2cc(F)c(Cl)c(OCc3n[nH]c4ncccc34)c2)c1 | 93 nM | 103 nM | 5.2 nM | – | – | – | 31 nM | 0.8 nM | 11 nM | – | 11 nM |
| N#Cc1cc(Cl)cc(Oc2cc(OCc3noc4nc(N)ccc34)cc(F)c2Cl)c1 | 833 nM | 103 nM | 0.2 nM | 0.4 µM | 44.9 mL/min/kg | 5.1 L/kg | 31 nM | 0.8 nM | 103 nM | 1.9 h | 11 nM |
| N#Cc1cc(Cl)cc(Oc2cc(F)c(Cl)c(OCc3n[nH]c4nc(N)ccc34)c2)c1 | – | > 8330 nM | 120 nM | – | – | – | – | > 910 nM | > 8330 nM | – | 2780 nM |
| N#Cc1cc(Cl)cc(Oc2cc(OCc3noc4nc(N5CCOCC5)ccc34)ccc2Cl)c1 | – | 956 nM | 1.8 nM | – | – | – | – | 8.6 nM | 926 nM | – | 103 nM |
| N#Cc1cc(Cl)cc(Oc2cc(OCc3noc4nc(-n5ccnc5)ccc34)ccc2Cl)c1 | 833 nM | 309 nM | 0.2 nM | 0.7 µM | 26.9 mL/min/kg | 2.2 L/kg | 278 nM | 0.8 nM | 103 nM | 1.7 h | 33 nM |
